≈ marks a conversion by molar mass, not a printed value.
Key:
[1] = Half life in Balb Nu/Nu mouse at 10 mg/kg, po measured upto 24 hrs by HPLC-MS-MS analysis; type: ADME, organism-based; details: in vivo
[2] = in vitro; details: mouse, plasma
[3] = molecular target: T1, Protein mono-ADP-ribosyltransferase PARP3 (Homo sapiens, UniProt Q9Y6F1); assay: Displacement of fluorescent probe from human recombinant His/GST-tagged PARP3 by fluorescent polarization assay
T1 sequence (Q9Y6F1 whole entry): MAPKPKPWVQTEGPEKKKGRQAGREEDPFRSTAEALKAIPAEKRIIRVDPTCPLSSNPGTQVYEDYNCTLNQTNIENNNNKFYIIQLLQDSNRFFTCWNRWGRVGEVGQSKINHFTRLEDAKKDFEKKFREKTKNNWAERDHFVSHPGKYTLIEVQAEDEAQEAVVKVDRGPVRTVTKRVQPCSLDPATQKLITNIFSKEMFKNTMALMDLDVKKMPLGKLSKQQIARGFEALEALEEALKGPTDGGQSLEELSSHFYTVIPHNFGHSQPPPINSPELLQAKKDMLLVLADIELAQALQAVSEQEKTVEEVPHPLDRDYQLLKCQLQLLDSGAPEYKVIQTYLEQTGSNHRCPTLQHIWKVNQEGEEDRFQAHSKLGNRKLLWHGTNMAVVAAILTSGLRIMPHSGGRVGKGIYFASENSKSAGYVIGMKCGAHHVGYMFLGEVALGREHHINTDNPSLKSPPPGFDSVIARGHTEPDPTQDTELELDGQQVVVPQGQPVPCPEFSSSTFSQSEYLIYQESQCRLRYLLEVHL
How it was run: (§1)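 Fluorescence polarization displacement assay measuring probe displacement from each ARTD enzyme. Results expressed as K_D.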

[4] = Half life in Balb Nu/Nu mouse at 10 mg/kg, iv measured upto 24 hrs by HPLC-MS-MS analysis; type: ADME, organism-based; details: in vivo
[5] = molecular target: T2, Poly [ADP-ribose] polymerase 1 (Homo sapiens, UniProt P09874); assay: Displacement of fluorescent probe from human recombinant full length His-tagged PARP1 by fluorescent polarization assay
[6] = AUC (0 to infinity) in Balb Nu/Nu mouse at 10 mg/kg, po measured upto 24 hrs by HPLC-MS-MS analysis; type: ADME, organism-based; design: dose 10 mg/kg, route oral, time infinity; details: in vivo
[7] = AUC (0 to infinity) in Balb Nu/Nu mouse at 10 mg/kg, iv measured upto 24 hrs by HPLC-MS-MS analysis; type: ADME, organism-based; design: dose 10 mg/kg, time infinity, route intravenous; details: in vivo
[8] = Oral bioavailability in Balb Nu/Nu mouse at 10 mg/kg measured upto 24 hrs by HPLC-MS-MS analysis; type: ADME, organism-based; details: in vivo
How it was run: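 Oral PK in Harlan Nu/Nu mice, n = 3 per study, dosed per os at 10 mg/kg as a 0.5% methocel suspension. Bioavailability derived from oral versus iv exposure (AUC∞), with iv dosing in the same mouse strain.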

[9] = molecular target: T3, Poly [ADP-ribose] polymerase tankyrase-1 (Homo sapiens, UniProt O95271); assay: Displacement of fluorescent probe from human recombinant His-tagged TNKS1 catalytic domain (1091-1325 residues) by fluorescent polarization assay; how it was run: as §1
T3 sequence (O95271 whole entry): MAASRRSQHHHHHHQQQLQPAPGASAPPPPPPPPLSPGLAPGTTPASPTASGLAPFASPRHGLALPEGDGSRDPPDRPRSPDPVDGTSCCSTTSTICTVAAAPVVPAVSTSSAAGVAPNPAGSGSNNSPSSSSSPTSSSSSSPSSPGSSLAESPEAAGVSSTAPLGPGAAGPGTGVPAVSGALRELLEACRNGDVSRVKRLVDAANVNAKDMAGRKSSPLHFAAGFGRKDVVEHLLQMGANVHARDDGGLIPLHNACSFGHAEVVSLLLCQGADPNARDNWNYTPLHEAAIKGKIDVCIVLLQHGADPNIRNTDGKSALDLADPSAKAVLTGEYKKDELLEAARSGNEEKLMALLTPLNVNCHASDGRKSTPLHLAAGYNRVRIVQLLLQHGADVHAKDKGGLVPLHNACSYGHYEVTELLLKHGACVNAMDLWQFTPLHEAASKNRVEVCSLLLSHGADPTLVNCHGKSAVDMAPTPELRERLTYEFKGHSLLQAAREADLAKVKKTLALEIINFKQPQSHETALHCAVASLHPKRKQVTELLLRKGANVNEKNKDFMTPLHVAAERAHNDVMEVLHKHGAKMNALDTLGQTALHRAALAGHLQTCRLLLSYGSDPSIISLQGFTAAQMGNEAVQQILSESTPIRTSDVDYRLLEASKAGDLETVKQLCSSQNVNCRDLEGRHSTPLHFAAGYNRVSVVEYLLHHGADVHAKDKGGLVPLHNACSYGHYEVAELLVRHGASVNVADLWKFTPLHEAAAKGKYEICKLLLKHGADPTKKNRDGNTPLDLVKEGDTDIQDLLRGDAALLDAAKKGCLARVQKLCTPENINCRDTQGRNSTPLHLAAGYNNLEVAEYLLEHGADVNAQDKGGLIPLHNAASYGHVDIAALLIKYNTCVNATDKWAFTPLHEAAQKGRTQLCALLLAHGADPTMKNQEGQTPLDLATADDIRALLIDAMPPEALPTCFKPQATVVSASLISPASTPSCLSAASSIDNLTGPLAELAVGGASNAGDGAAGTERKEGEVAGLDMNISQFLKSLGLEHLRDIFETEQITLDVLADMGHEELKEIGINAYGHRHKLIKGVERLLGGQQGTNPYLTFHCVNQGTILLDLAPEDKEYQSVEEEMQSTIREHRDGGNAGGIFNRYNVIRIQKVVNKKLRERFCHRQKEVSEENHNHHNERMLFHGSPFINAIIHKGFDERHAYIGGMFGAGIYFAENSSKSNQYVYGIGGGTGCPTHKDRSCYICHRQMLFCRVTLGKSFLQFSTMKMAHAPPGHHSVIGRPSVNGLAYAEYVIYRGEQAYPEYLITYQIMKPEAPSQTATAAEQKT

[10] = molecular target: Cytochrome P450 2D6 (Homo sapiens, UniProt P10635); assay: Inhibition of CYP2D6 (unknown origin); type: ADME
How it was run: (§2)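 Screen of eight P450 cytochrome isoforms, with IC50 determined for each isoform.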

[11] = Permeability of the compound in pH 7.4 HBSS at 10 uM incubated for 4 hrs by LC-MS/MS based PAMPA method; type: ADME; details: read-out: permeability
[12] = Permeability of the compound in pH 7.4 HBSS buffer assessed as percentage remained in membrane at 10 uM incubated for 4 hrs by LC-MS/MS based PAMPA method; type: ADME; details: pH 7.4, 4 h
[13] = Cmax in Balb Nu/Nu mouse at 10 mg/kg, po measured upto 24 hrs by HPLC-MS-MS analysis; type: ADME, organism-based; design: dose 10 mg/kg, route oral; details: in vivo
[14] = system: CAPAN-1; assay: animal or person; details: Mus musculus, CAPAN-1, po, 288 h, read-out: GI
[15] = molecular target: T2, Poly [ADP-ribose] polymerase 1; assay: Binding affinity to human recombinant His/GST-tagged PARP1 catalytic domain (655-end residues) by surface plasma resonance method
[16] = molecular target: Poly [ADP-ribose] polymerase 2 (Homo sapiens, UniProt Q9UGN5); assay: Displacement of fluorescent probe from human recombinant full length His-tagged PARP2 by fluorescent polarization assay; how it was run: as §1
[17] = in vitro; design: dose or concentration left out as unconfirmed; details: rat, hepatocytes
[18] = molecular target: T4, Cytochrome P450 2B6 (Homo sapiens, UniProt P20813); assay: Inhibition of CYP2B6 (unknown origin); type: ADME; how it was run: as §2
T4 sequence (P20813 whole entry): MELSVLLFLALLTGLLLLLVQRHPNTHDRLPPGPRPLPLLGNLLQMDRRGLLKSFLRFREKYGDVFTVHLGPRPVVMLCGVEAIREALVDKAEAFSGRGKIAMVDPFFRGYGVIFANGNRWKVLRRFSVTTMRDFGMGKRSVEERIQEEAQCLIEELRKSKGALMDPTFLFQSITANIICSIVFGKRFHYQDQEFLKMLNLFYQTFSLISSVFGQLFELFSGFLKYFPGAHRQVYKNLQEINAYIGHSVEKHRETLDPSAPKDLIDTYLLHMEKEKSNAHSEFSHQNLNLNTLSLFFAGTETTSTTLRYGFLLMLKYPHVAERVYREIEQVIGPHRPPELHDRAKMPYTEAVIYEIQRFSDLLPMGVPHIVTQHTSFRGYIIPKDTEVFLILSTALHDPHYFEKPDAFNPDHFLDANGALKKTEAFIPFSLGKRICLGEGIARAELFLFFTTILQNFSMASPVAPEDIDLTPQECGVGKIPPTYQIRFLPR

[19] = Cmax in Balb Nu/Nu mouse at 10 mg/kg, iv measured upto 24 hrs by HPLC-MS-MS analysis; type: ADME, organism-based; design: dose 10 mg/kg, route intravenous; details: in vivo
[20] = in vitro; design: dose or concentration left out as unconfirmed; details: human, liver microsomes
[21] = Toxicity in human Capan1 cells xenografted Balb athymic Nu/Nu mouse assessed as maximum body weight loss at 80 mg/kg, po qd administered for 12 days co-treated with 62.5 mg/kg, iv qd temozolomide for 5 days starting from day 3; details: in vivo
[22] = molecular target: T2, Poly [ADP-ribose] polymerase 1; assay: Inhibition of PARP1 in human HeLa cells assessed as reduction in H2O2-induced PAR formation incubated for 30 mins followed by H2O2 addition for 15 mins by immunocytochemistry analysis; type: cell-based
[23] = Solubility in pH 7 ammonium acetate buffer by LC-MS/MS analysis; type: physicochemical
[24] = Toxicity in human Capan1 cells xenografted Balb athymic Nu/Nu mouse assessed as maximum weight loss at 80 mg/kg, po qd administered for 12 days; type: organism-based; details: in vivo, 288 h
How it was run: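 BRCA-2 mutated Capan-1 pancreatic xenograft. The PARP-1 inhibitor was given orally as a methocel suspension at 80 mg/kg once daily for 12 days. Read-outs were maximal tumor growth inhibition and maximum body weight loss.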

[25] = Half life in Balb Nu/Nu mouse at 5 mg/kg, iv measured upto 24 hrs by HPLC-MS-MS analysis; type: ADME, organism-based; details: in vivo
[26] = in vivo; details: Balb Nu/Nu, mouse, iv, 5 mg/kg
[27] = AUC (0 to infinity) in Balb Nu/Nu mouse at 5 mg/kg, iv measured upto 24 hrs by HPLC-MS-MS analysis; type: ADME, organism-based; design: dose 5 mg/kg, time infinity, route intravenous; details: in vivo
[28] = Cmax in Balb Nu/Nu mouse at 5 mg/kg, iv measured upto 24 hrs by HPLC-MS-MS analysis; type: ADME, organism-based; design: dose 5 mg/kg, route intravenous; details: in vivo
[29] = system: CAPAN-1; assay: Antitumor activity against human Capan1 cells xenografted in Balb athymic Nu/Nu mouse assessed as maximal tumor growth inhibition at 62.5 mg/kg, iv qd for 5 days; type: functional; details: CAPAN-1, iv, 120 h, read-out: TGI
How it was run: (§3)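 Capan-1 pancreatic xenograft. Temozolomide was given alone at 62.5 mg/kg iv once daily for 5 days. Maximal tumor growth inhibition and maximum body weight loss were recorded.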

[30] = Toxicity in human Capan1 cells xenografted Balb athymic Nu/Nu mouse assessed as maximum weight loss at 62.5 mg/kg, iv qd for 5 days; type: organism-based; details: in vivo, 120 h; how it was run: as §3

T2 sequence (P09874 whole entry): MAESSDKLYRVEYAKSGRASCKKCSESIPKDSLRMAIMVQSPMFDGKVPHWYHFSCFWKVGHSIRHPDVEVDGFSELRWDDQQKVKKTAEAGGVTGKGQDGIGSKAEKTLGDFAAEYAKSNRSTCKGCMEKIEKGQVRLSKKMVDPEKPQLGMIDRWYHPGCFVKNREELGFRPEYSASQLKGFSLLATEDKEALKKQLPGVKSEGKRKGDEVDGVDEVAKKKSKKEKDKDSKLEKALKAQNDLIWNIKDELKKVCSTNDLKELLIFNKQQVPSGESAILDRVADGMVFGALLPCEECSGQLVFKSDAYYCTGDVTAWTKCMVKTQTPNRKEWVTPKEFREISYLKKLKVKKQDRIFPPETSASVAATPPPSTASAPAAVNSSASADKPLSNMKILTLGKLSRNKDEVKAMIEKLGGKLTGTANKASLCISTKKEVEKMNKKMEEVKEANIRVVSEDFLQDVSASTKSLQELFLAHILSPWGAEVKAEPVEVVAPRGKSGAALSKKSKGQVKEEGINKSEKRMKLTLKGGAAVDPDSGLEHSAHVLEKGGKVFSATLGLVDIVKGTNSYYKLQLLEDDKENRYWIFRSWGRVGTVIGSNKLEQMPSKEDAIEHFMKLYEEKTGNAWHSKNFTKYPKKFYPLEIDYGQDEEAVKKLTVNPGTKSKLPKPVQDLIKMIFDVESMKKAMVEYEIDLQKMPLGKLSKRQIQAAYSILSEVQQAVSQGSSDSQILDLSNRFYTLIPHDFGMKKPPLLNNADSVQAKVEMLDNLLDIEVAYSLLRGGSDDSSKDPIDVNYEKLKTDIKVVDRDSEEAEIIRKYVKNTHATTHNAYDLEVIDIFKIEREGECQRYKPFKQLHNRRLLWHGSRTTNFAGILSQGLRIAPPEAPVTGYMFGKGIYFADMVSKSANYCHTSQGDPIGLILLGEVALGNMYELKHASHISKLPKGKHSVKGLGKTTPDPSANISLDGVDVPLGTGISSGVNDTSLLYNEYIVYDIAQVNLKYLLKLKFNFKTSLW
Sequence of Cytochrome P450 2D6 (P10635 whole entry, canonical isoform): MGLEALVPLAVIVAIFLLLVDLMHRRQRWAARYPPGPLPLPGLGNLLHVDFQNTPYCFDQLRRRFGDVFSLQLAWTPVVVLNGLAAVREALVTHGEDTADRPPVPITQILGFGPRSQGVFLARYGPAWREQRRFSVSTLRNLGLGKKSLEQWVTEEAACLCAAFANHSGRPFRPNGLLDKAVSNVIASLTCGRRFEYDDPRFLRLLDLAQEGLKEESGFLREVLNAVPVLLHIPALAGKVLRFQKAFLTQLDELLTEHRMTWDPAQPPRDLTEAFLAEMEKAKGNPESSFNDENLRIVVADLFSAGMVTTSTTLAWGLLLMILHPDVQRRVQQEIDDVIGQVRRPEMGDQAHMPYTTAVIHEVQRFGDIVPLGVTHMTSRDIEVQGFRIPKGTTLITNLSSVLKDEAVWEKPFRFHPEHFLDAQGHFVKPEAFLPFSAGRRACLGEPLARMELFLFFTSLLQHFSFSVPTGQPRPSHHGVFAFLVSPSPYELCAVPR
Sequence of Poly [ADP-ribose] polymerase 2 (Q9UGN5 whole entry): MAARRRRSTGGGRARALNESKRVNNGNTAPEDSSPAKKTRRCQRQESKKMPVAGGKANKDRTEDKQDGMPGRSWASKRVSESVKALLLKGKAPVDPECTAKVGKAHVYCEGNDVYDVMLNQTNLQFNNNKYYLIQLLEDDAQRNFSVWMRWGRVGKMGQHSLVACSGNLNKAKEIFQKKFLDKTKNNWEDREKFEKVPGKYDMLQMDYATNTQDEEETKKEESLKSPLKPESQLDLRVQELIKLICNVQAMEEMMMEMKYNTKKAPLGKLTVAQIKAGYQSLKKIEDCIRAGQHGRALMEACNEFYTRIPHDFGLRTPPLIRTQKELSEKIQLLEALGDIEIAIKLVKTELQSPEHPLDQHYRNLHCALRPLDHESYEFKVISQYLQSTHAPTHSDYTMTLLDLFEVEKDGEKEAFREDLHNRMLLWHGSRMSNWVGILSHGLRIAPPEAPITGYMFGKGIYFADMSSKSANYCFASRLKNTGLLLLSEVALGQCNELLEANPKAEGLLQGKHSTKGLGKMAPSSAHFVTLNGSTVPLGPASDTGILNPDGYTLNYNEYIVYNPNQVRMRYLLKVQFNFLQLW

| Structure (SMILES) | half-life [1] | fraction unbound [2] | Kd [3] | Kd [5] | AUC(0-inf) [6] | bioavailability [8] | Kd [9] | IC50 [10] | Papp at 4 h, 10 µM [11] | permeability [12] | Cmax [13] | Kd [15] | Kd [16] | CLint scaled at 1.5 h [17] | IC50 [18] | CLint scaled at 0.5 h [20] | IC50 [22] | solubility [23] | other results |
| --- | --- | --- | --- | --- | --- | --- | --- | --- | --- | --- | --- | --- | --- | --- | --- | --- | --- | --- | --- |
| C[C@H]1c2cccc(C(N)=O)c2C(=O)N1C1CCN(C2CCCCC2)CC1 | 2.6 h | 0.13 | > 10000 nM | < 30 nM | 4.9 µM·h | 78.3% | > 10000 nM | > 31000 nM | 27.3 ×10⁻⁶ cm/s | 0% | 1400 nM | 16 nM | > 10000 nM | 5 mL/min/kg | > 31000 nM | 5 mL/min/kg | 27 nM | > 225 µM | half-life [4]: 2.1 h; AUC(0-inf) [7]: 8.2 µM·h; inhibition in vivo at 80 mg/kg [14]: 48%; Cmax [19]: 4900 nM; Activity [21]: 17%; Activity [24]: 6% |
| CC1c2cccc(C(N)=O)c2C(=O)N1C1CCN(C2CCCCC2)CC1 (racemic) | 3.1 h | 0.05 | > 10000 nM | < 30 nM | 13.5 µM·h | 100% | > 10000 nM | 600 nM | 39.4 ×10⁻⁶ cm/s | 8% | 2500 nM |  | > 10000 nM | 5 mL/min/kg | 4900 nM | 5 mL/min/kg | 50 nM | 140 µM (≈ 49.8 µg/mL) | half-life [25]: 1.8 h; Vd at 24 h [26]: 3.6 L/kg; AUC(0-inf) [27]: 6.3 µM·h; Cmax [28]: 2500 nM |
| C[C@@H]1c2cccc(C(N)=O)c2C(=O)N1C1CCN(C2CCCCC2)CC1 |  |  |  | 1320 nM |  |  |  |  |  |  |  | 1760 nM |  |  |  |  | 162 nM |  |  |
| CC1c2cc(F)cc(C(N)=O)c2C(=O)N1C1CCN(C2CCCCC2)CC1 (racemic) |  |  |  |  |  |  |  |  |  |  |  |  |  |  |  |  | 640 nM |  |  |
| Cn1nnc2c(C(N)=O)ncn2c1=O [TEMOZOLOMIDE] |  |  |  |  |  |  |  |  |  |  |  |  |  |  |  |  |  |  | inhibition in vivo at 62.5 mg/kg [29]: 46%; Activity [30]: 8% |

Source: ChEMBL document CHEMBL4433216, “Discovery of Stereospecific PARP-1 Inhibitor Isoindolinone NMS-P515” (ACS Med Chem Lett, 2019)
